Only some compounds are listed: those with a hit (about 2.3% of all), similar ones and a draw of the others.
PAX8 inh HTS – lowers PAX8-driven luciferase in RMG-I cells; RMG-I TPO-luciferase reporter, SteadyGlo, 24 h; inhibition, % at 12.6 µM; 360,000 tested, 1.2% active; AID 652154;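 active = mean replicate inhibition at least 60% with every replicate also reaching 60%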;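 also: luciferase light reporting Pax8 driven TPO promoter activity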
CFTR F508del cor – CFTR F508del correction in bronchial cells; 350,000 tested, 0.36% active; CFBE cells, YFP halide quenching; stimulated with forskolin plus potentiator P3; % fluorescence drop versus neutral controls; activity (quench increase), % at 7.58 µM; AID 720511;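 active = mean added fluorescence quench of at least 8% versus neutral control, with both replicates also reaching 8%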;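 also: cells transiently co-express mutant CFTR-F508del with the halide-sensitive YFP; corrector assay measuring rescue of mutant channel to the surface after 24 h compound exposure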
HIV Env fusion – blocks HIV Env-driven cell-cell fusion. HeLa-JRFL Env/CEM21 cell fusion, luciferase. inhibition, % at 12.3 µM. 360,000 tested, 1.1% active;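 active = mean replicate inhibition score of at least 50 and every replicate individually at or above 50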
EWS-Fli inh – EWS/Fli transcriptional activity inhibition; A673 NR0B1-luciferase reporter, viability-normalised; inhibition, % at 12.6 µM; 350,000 tested, 0.67% active;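 active = mean inhibition of at least 50% after viability correction, with every replicate also passing that limit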;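 also: firefly luciferase signal divided by Alamar Blue viability fluorescence both relative to DMSO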
PGC1a acetyl inh – modulators of PGC1a acetylation. AID 651687. inhibition, % at 15.6 µM. U2OS PGC1a acetylation, AlphaScreen anti-acetyl-lysine; with virally co-expressed GCN5 acetyltransferase. 350,000 tested, 0.17% active;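 active = every replicate shows inhibition of at least 40%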
FN deposit inh – fibronectin deposition inhibition. AH1F fibroblasts, Alexa488-fibronectin deposition fluorescence, overnight. inhibition, % at 12.6 µM. 350,000 tested, 0.086% active. AID 743247;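 active = mean inhibition across replicates of 30% or more, regardless of how many single replicates reach that level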
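Material: AH1F fibroblast monolayer depositing Alexa488-labelled fibronectin into matrix | Input: 10000 AH1F cells/well | Medium: DMEM plus 2% serum, read in PBS | Reagent: Alexa488-fibronectin, 24 nM final in well | Compound dosing: One dose per compound, pinned | Schedule: 1 h adhesion, overnight exposure | Measured by: Fluorescence at 485 nm excitation, 525 nm emission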
Numbers stand for hits; - = inactive; . = no result given.

SMILES | PAX8 inh HTS | CFTR F508del cor | HIV Env fusion | EWS-Fli inh | PGC1a acetyl inh | FN deposit inh
CC1(C)c2ssc(=S)c2-c2ccccc2N1C(=O)c1ccco1 | . | . | - | . | - | -
CCCCN(C)CCNC(=O)c1cc(-c2cccnc2)nc2ccc(S(=O)(=O)N3CCC(C)CC3)cc12 | - | - | - | . | - | -
Cc1ccc(S(=O)(=O)Nc2ccc3c(c2)C(=O)N([C@@H](C)CO)C[C@@H](C)[C@H](CN(C)S(=O)(=O)c2ccc(Cl)cc2)OCCCC[C@@H](C)O3)cc1 | 84 | - | - | - | - | -
Cc1ccc(N=C2NC(=O)/C(=C\c3ccco3)S2)cc1 | - | . | . | . | - | -
COc1cc(NC(=O)c2cc(C)on2)cc(C(=O)Nc2cccc(C(F)(F)F)c2)c1 | 85.8 | - | - | - | . | -
O=C(CNc1ccc(F)cc1)c1ccccc1 | - | - | 106.1 | - | - | -
O=C(C[C@@H]1CC[C@@H]2[C@H](COC[C@@H](O)CN2C(=O)Nc2ccc(C(F)(F)F)cc2)O1)NC1Cc2ccccc2C1 | 87.9 | - | - | - | - | -
Cc1ccc(S(=O)(=O)N2C[C@@H]3[C@H]4CC[C@H](C4)[C@@H]3[C@@H](C)[C@@H]2c2cccn2Cc2ccccc2)cc1 | - | - | - | - | . | -
O=C(C[C@H]1C[C@@H]2c3cc(NC(=O)Nc4ccccc4F)ccc3O[C@@H]2[C@H](CO)O1)NCC(F)(F)F | - | - | - | - | - | .
Oc1ccccc1/C=N/Nc1nc2ccccc2o1 | - | - | - | - | 41.2 | -
O=C(CNC(=O)c1cccc(-n2cccc2)c1)Nc1ccccc1Br | - | - | 69.8 | - | - | -
COc1cc(/C=N/NC(=S)Nc2cccc(C(=O)O)c2)ccc1O | 79.7 | . | - | 81.4 | - | -
O=C(C[C@H]1CC[C@@H]2[C@H](COC[C@@H](O)CN2S(=O)(=O)c2ccccc2Cl)O1)NCc1ccccc1Cl | - | - | . | - | - | -
CC=Cc1ccc2n(c1=O)C[C@H]1[C@H](CO)[C@@H](C(=O)NC3CCCC3)N(CCC)[C@@H]21 (mixture of isomers) | . | - | . | - | . | .
CN(C)CCCN(C(=O)/C=C/c1cccs1)c1nc2ccc(F)cc2s1 | - | - | - | - | - | -
CCC(C)(C)c1ccc(OCCCC[n+]2ccc(C)cc2)c(C(C)(C)CC)c1 | 84.6 | . | 126.9 | . | . | -
CO[C@H]1CN(C)C(=O)c2ccc(NS(=O)(=O)c3ccccc3F)cc2OC[C@H](C)NC[C@H]1C | - | - | - | - | - | -
COc1ccc(C(C(=O)NC(C)(C)C)n2c(=O)c(-c3cc4ccccc4[nH]3)nc3ccccc32)cc1 (stereo not drawn) | - | - | - | - | . | -
COc1ccc(CCN2C(=S)NC3CC2(C)Oc2ccc([N+](=O)[O-])cc23)cc1OC (stereo not drawn) | . | . | 58.6 | . | - | -
COc1ccc(NC(=O)C(CC(=O)O)Cc2ccc(Cl)cc2)cc1 (stereo not drawn) | - | 8.9 | - | - | . | -
C[C@H](CO)N1C[C@H](C)[C@H](CN(C)C(=O)NC2CCCCC2)OCCCC[C@H](C)Oc2ccc(NC(=O)Nc3ccc(C(F)(F)F)cc3)cc2C1=O | 93.3 | - | - | - | - | .
CCC(=O)N1[C@H](CN(CC)C(C)=O)[C@@H](c2ccc(-c3ccccc3)cc2)[C@@H]1CO | - | 8.9 | . | - | - | .
O=C1c2ccc(-c3ccc4c(c3)C(=O)N(CCCO)C4=O)cc2C(=O)N1CCCO | - | - | - | - | 70 | -
COCCNC(=O)C1Cc2c(ccc3ccccc23)O1 (stereo not drawn) | - | - | - | - | . | -
CN(C)CCN(C(=O)/C=C/c1cccs1)c1nc2c(F)cc(F)cc2s1 | 97 | . | - | . | . | -
C[C@@H]1CN([C@H](C)CO)C(=O)c2cc(NS(=O)(=O)c3ccc(Cl)cc3)ccc2O[C@@H](C)CCCCO[C@H]1CN(C)C(=O)Nc1ccccc1 | - | - | - | - | - | -
O=C(Nc1cccc(Cl)c1)Nc1nnc(CSCCOc2ccc(Cl)cc2)s1 | 107.1 | . | . | . | - | -
CC(CNC(=S)Nc1cc(F)cc(F)c1)CSc1ccc(Cl)cc1 (stereo not drawn) | - | - | 78.2 | - | - | -
CCN(CC)CCNC(=O)c1cc(-c2cccnc2)nc2ccc(S(=O)(=O)N3CCC(C)CC3)cc12 | - | - | - | 63.1 | . | -
O=C(NC1CCCC1)C1C(c2ccc(C(F)(F)F)cc2)=Nc2ccccc2N1C(=O)c1cccc(C(F)(F)F)c1 (stereo not drawn) | - | - | - | - | . | -

From PubChem BioAssay
